Data published in ChEMBL document CHEMBL3877306, “Triazole Ureas Act as Diacylglycerol Lipase Inhibitors and Prevent Fasting-Induced Refeeding” (J Med Chem, 2017).
pIC50: −log10 of the molar value. The source made the active and inactive calls. The calls are words filed in the database; no cut-off is given here.

Key:
[1] = molecular target: T1, Diacylglycerol lipase-alpha (Homo sapiens, UniProt Q9Y4D2); assay: Inhibition of full length recombinant human DAGLalpha expressed in HEK293T cell membranes using PNP butyrate as substrate by colorimetric assay; set-up: species or system HEK-293T
T1 sequence (Q9Y4D2 whole entry): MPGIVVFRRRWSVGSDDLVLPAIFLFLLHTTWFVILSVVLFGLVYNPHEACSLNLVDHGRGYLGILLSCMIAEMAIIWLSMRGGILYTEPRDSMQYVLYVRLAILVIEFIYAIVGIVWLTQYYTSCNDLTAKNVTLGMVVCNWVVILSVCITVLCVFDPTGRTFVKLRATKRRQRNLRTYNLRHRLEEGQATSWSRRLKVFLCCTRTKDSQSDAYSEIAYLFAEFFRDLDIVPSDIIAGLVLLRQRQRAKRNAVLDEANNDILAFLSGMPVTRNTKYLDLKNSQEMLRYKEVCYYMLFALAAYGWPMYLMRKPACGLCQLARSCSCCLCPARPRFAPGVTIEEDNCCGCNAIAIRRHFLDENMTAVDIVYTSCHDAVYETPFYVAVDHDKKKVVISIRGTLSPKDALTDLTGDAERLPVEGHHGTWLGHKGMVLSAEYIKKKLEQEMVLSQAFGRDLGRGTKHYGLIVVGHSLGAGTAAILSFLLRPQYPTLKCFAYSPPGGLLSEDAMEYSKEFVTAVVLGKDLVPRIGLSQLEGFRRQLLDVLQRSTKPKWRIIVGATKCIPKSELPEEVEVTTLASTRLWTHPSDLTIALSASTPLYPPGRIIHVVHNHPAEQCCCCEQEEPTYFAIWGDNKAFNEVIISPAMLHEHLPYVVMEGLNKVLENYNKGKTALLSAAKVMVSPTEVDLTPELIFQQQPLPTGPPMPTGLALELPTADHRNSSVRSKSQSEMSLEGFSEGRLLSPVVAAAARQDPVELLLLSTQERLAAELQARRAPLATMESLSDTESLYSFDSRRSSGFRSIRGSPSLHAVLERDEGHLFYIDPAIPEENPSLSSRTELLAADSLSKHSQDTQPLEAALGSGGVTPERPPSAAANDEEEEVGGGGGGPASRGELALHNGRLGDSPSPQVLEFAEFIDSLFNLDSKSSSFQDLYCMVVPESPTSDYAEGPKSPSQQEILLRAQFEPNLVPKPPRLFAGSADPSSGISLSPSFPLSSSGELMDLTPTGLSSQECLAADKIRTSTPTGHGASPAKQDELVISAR
Method in brief: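 Membranes from HEK293T cells transiently transfected with human DAGLα (PEI transfection, harvested at 72 h), used at 0.05 µg/µL final protein in 50 mM HEPES pH 7.2. Activity was read colorimetrically from para-nitrophenylbutyrate hydrolysis. n = 4, mean ± SEM.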

[2] = molecular target: T2, Diacylglycerol lipase-alpha (Mus musculus, UniProt Q6WQJ1); assay: Inhibition of MB064 probe binding to DAGLalpha in mouse brain membrane proteome preincubated for 30 mins followed by MB064 probe addition measured after 20 mins by gel-based competitive activity based protein profiling assay; format: cell membranes
T2 sequence (Q6WQJ1 whole entry): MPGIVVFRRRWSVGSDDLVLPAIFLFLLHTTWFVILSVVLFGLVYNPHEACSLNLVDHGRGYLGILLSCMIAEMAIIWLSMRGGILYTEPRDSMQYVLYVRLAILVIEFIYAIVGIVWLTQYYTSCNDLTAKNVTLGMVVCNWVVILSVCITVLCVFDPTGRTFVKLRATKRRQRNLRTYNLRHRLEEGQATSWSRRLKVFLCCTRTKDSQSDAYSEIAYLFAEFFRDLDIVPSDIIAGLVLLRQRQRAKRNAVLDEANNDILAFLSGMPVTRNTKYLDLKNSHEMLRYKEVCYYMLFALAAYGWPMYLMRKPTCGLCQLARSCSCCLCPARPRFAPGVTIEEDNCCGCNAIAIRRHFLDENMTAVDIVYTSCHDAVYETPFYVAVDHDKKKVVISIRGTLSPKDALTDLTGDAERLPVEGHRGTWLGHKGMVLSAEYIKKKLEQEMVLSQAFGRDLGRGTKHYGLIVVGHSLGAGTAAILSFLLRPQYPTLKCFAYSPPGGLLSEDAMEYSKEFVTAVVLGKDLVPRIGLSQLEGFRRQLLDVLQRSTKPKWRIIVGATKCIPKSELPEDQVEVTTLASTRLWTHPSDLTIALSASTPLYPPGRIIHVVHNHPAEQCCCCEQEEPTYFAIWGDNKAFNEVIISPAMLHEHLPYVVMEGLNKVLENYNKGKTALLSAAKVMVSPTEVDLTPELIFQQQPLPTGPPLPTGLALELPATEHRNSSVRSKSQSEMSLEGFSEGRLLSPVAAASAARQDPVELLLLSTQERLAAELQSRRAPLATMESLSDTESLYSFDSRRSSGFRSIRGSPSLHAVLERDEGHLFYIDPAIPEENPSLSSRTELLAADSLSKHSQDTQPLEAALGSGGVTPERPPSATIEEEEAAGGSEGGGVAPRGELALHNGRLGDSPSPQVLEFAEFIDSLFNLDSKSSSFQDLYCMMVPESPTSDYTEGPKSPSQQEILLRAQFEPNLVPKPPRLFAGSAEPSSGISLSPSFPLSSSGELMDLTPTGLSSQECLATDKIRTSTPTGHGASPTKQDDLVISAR
Method in brief: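 Mouse brain membrane proteome (2 mg/mL) preincubated with inhibitor or DMSO vehicle for 30 min at r.t., then labelled with MB064 at 250 nM final for 20 min at r.t. and quenched in Laemmli buffer. Fluorescent bands were quantified against vehicle set to 100%, and IC50 was taken from a variable-slope log(inhibitor) vs normalized response fit. n = 3.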

[3] = molecular target: T1, Diacylglycerol lipase-alpha; assay: Inhibition of recombinant human DAGLalpha expressed in HEK293T cell membranes overexpressing MAGL using natural substrate 1-stearoyl-2-arachidonoly-sn-glycerol by fluorescence based assay; set-up: species or system HEK-293T
Method in brief: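 Real-time coupled fluorescence readout of glycerol release from hDAGLα-transfected HEK293T membranes (50 µg/mL final protein) with 100 µM SAG substrate. Added: 5 µg/mL MAGL-overexpressing membranes, 0.0075% (w/v) Triton X-100, 0.2 U/mL each glycerol kinase, glycerol-3-phosphate oxidase and HRP, 0.125 mM ATP, 10 µM Amplifu Red, 5% DMSO. n = 4.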

[4] = molecular target: T3, Monoacylglycerol lipase ABHD6 (Homo sapiens, UniProt Q9BV23); assay: Inhibition of human ABHD6 using 2-AG as natural substrate by fluorescence based assay
T3 sequence (Q9BV23 whole entry): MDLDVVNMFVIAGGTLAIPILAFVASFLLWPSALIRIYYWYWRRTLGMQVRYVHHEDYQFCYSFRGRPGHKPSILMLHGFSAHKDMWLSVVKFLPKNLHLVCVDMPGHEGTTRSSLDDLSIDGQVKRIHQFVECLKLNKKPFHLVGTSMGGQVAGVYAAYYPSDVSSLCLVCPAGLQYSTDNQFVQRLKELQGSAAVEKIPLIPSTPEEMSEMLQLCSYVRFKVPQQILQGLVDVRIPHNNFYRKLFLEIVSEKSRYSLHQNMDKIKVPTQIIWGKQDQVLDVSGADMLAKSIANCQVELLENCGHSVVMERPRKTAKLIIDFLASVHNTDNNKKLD
Method in brief: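 Coupled fluorescence assay: 2-AG hydrolysis detected via glycerol kinase, glycerol-3-phosphate oxidase and HRP (0.2 U/mL each), 0.125 mM ATP and 10 µM Amplifu Red. Conditions: 25 µM 2-AG, 0.5% acetonitrile, 5% DMSO, ABHD6 membrane protein 40 µg/mL final. n = 4.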

Mus musculus [5] = assay: Toxicity in 18 hrs fasted C57Bl/6J mouse model of fasting-induced refeeding assessed as hypolocomotion at 50 mg/kg, ip administered as single dose 30 mins prior to refeeding measured after 24 hrs; format: organism-based; conditions: in vivo
Mus musculus [6] = assay: Inhibition of fasting-induced refeeding in 18 hrs fasted C57Bl/6J mouse at 50 mg/kg, ip administered as single dose 30 mins prior to refeeding measured up to 16 hrs; format: functional, organism-based
Mus musculus [7] = assay: Ex vivo inhibition of FP-TAMRA probe binding to carboxylesterase in mouse liver at 3 to 50 mg/kg, ip after 4 hrs by gel-based competitive activity based protein profiling assay; format: functional, organism-based
[8] = molecular target: T4, Diacylglycerol lipase-beta (Mus musculus, UniProt Q91WC9); assay: Inhibition of recombinant mouse DAGLbeta expressed in HEK293T cell membranes using PNP butyrate as substrate by colorimetric assay; set-up: species or system HEK-293T
T4 sequence (Q91WC9 whole entry): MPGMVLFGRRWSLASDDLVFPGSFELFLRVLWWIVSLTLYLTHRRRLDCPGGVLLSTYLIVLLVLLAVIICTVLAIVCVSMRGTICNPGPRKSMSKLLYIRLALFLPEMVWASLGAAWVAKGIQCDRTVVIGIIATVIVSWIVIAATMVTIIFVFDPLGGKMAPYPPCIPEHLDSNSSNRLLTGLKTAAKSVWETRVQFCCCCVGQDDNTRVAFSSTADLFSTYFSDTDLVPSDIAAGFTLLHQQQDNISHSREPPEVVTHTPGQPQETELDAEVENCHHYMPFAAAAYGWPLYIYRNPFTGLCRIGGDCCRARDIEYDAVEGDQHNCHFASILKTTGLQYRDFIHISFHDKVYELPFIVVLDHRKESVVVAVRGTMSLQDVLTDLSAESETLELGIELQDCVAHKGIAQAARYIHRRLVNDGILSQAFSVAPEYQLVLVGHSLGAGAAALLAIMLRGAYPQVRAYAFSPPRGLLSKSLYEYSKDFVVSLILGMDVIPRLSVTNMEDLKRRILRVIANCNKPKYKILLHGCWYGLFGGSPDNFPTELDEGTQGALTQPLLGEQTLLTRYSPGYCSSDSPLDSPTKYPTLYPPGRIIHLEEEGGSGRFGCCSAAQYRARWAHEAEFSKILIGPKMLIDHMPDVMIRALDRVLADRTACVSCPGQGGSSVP
Method in brief: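 Membranes from HEK293T cells transiently transfected with mouse DAGLβ. Activity was read colorimetrically as hydrolysis of para-nitrophenylbutyrate surrogate substrate over a concentration range of inhibitor. n = 4, mean ± SEM.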

[9] = molecular target: T5, Diacylglycerol lipase-beta (Homo sapiens) (UniProt Q8NCG7); assay: Inhibition of DH379 probe binding to full length recombinant human DAGLbeta expressed in HEK293T cell membranes at 0.1 to 10000 nM after 30 mins by gel-based competitive activity based protein profiling assay; conditions: HEK-293T
T5 sequence (whole entry): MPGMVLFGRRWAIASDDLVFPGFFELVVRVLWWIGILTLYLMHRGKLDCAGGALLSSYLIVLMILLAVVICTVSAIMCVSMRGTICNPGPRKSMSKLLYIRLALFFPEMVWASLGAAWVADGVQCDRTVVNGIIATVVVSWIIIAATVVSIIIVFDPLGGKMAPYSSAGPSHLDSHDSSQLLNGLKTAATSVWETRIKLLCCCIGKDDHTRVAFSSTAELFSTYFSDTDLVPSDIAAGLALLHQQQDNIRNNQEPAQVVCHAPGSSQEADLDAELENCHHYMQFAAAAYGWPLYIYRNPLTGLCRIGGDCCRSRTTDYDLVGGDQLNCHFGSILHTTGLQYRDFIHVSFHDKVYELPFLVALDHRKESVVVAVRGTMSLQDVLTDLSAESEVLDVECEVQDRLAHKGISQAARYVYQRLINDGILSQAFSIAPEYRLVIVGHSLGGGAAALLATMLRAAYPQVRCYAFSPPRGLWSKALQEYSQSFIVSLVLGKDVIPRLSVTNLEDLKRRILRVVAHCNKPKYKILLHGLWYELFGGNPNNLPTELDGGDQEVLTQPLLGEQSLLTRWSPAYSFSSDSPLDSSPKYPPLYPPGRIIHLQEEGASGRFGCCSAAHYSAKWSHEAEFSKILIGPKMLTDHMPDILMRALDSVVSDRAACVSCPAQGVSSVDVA
Method in brief: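 HEK293T cells transiently transfected with full-length human DAGLβ cDNA (PEI:DNA 3:1), harvested at 72h; membrane fraction diluted to 1 mg/mL protein. Inhibitor-treated membranes were labelled with DAGL-tailored probe DH379 (1 μM, 30 min), then run on fluorescent SDS-PAGE. Band intensity was normalised to vehicle (100%), and IC50 was fitted to log(inhibitor) vs normalised response with variable slope; n = 3.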

[10] = molecular target: T6, Diacylglycerol lipase-alpha (Homo sapiens) (UniProt Q9Y4D2); assay: Inhibition of DH379 probe binding to full length recombinant human DAGLalpha expressed in HEK293T cell membranes at 0.1 to 10000 nM after 30 mins by gel-based competitive activity based protein profiling assay; conditions: HEK-293T
T6 sequence (whole entry): T1 sequence (Q9Y4D2 whole entry)
Method in brief: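 Membranes from HEK293T cells transiently transfected with human DAGLα were preincubated with inhibitor, then labelled with DAGL-tailored probe DH379 (1 μM, 30 min). Readout was fluorescent SDS gel. Band intensity was normalized to vehicle (100%) and fitted with a variable-slope dose-response curve. n = 3.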

[11] = molecular target: T1, Diacylglycerol lipase-alpha; assay: Inhibition of HT-01 probe binding to recombinant human DAGLalpha expressed in HEK293T cell membrane proteomes preincubated for 30 mins followed by HT-01 probe addition measured after 30 mins by gel-based competitive activity based protein profiling assay; format: cell membranes, HEK-293T

pIC50 [1]	pIC50 [8]	SMILES	pIC50 [3]	pIC50 [4]	also measured
		C/C=C/C=O [CROTONALDEHYDE]			Activity (Mus musculus [5]): Toxic; inhibition (Mus musculus [6]): Active; inhibition (Mus musculus [7]): Active
7.70	4.70	CCC1CCCCN1C(=O)n1cc(-c2ccc(-c3ccccc3)cc2)nn1 (configuration not stated)			
8.60	7.90	O=C(N1CCCCC1Cc1ccccc1)n1ncc(C(O)(c2ccccc2)c2ccccc2)n1 (configuration not stated)		7.70	inhibition [9]: Active; inhibition [10]: Active
7.20	4.90	CCC1CCCCN1C(=O)n1ncc(C(O)(c2ccccc2)c2ccccc2)n1 (configuration not stated)			
		C/C=C/[C@@H](O)C#N			Activity (Mus musculus [5]): Toxic; inhibition (Mus musculus [6]): Active; inhibition (Mus musculus [7]): Active
7.60	7.10	O=C(N1CCCCC1Cc1ccccc1)n1cc(C(O)(c2ccccc2)c2ccccc2)nn1 (configuration not stated)		7.40	

SMILES	pIC50 [1]	pIC50 [8]	pIC50 [3]	pIC50 [4]	also measured
O=C(N1CCCC[C@H]1Cc1ccccc1)n1cc(-c2ccc(-c3ccccc3)cc2)nn1	7.40		6.10	6.20	pIC50 [2]: 6.20
O=C(N1CCCCC1Cc1ccccc1)n1cc(-c2ccc(-c3ccccc3)cc2)nn1 (racemic)	8.20 to 8.90		6.90	7.40	pIC50 [11]: 5.64; inhibition [9]: Active; inhibition [10]: Active
O=C(N1CCCC[C@@H]1Cc1ccccc1)n1cc(-c2ccc(-c3ccccc3)cc2)nn1	9.10		7.60	8.60	pIC50 [2]: 8.10
